# Measured values reported in ChEMBL document CHEMBL1687725, “Pharmacokinetics and safety of caspofungin in older infants and toddlers” (Antimicrob Agents Chemother, 2009).
# Tests used:
# [1] = AUC (0 to 24 hrs) in 17 […] old infants/toddlers measured on day 1 post dose; format: ADME, organism-based; parameters: time < 24 hr; conditions: human, plasma
# [2] = AUC (0 to 24 hrs) in 17 […] old infants/toddlers measured on day 4 post dose; format: ADME, organism-based; parameters: time < 24 hr; conditions: human, plasma
# [3] = Cmax in plasma of in 17 […] old infants/toddlers measured on day 1 post dose; format: ADME, organism-based; conditions: human
# [4] = Cmax in plasma of in 17 years old infants/toddlers measured on day 4 post dose; format: ADME, organism-based; conditions: human
# Homo sapiens [5] = species: Homo sapiens; test: Clearance in 17 […] old infants/toddlers measured on day 1 post dose; format: ADME, organism-based; conditions: in vivo
# [6] = AUC (0 to 24 hrs) in 20 […] old infants/toddlers measured on day 1 post dose; format: ADME, organism-based; parameters: time < 24 hr; conditions: human, plasma
# [7] = AUC (0 to 24 hrs) in 20 […] old infants/toddlers measured on day 4 post dose; format: ADME, organism-based; parameters: time < 24 hr; conditions: human, plasma
# [8] = Cmax in plasma of in […] infants/toddlers measured on day 1 post dose; format: ADME, organism-based; conditions: human
# [9] = Cmax in plasma of in 20 […] old infants/toddlers measured on day 4 post dose; format: ADME, organism-based; conditions: human
# Method in brief: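 Infants/toddlers (10 to 24 months) with fever and neutropenia received caspofungin 50 mg/m2 once daily as a 1-h infusion. C1 is the observed plasma concentration at the end of the first (day 1) or fourth (day 4) infusion, sampled from 20 min before to 30 min after the end of infusion. Caspofungin was measured by HPLC with fluorescence detection.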
# [10] = AUC (0 to 24 hrs) in 3-24 months old infants/toddlers at 50 mg/m'2, iv dosed once daily measured on day 1 post dose; format: ADME, organism-based; parameters: time < 24 hr, route intravenous; conditions: human, plasma
# [11] = Cmax in plasma of 3-24 months old infants/toddlers at 50 mg/m'2, iv dosed once daily measured on day 1 post dose; format: ADME, organism-based; parameters: route intravenous; conditions: human
# Homo sapiens [12] = test: Clearance in 3-24 months old infants/toddlers at 50 mg/m'2, iv dosed once daily measured on day 1 post dose; format: ADME, organism-based; conditions: in vivo
# [13] = AUC (0 to 24 hrs) in 3-24 months old infants/toddlers at 50 mg/m'2, iv dosed once daily measured on day 4 post dose; format: ADME, organism-based; parameters: time < 24 hr, route intravenous; conditions: human, plasma
# [14] = Cmax in plasma of 3-24 months old infants/toddlers at 50 mg/m'2, iv dosed once daily measured on day 4 post dose; format: ADME, organism-based; parameters: route intravenous; conditions: human
# [15] = AUC (0 to 24 hrs) in adult human at 50 mg, iv dosed once daily measured on day 1 post dose; format: ADME, organism-based; parameters: time < 24 hr, dose 50 mg, route intravenous; conditions: plasma
# [16] = Cmax in plasma of adult human at 50 mg, iv dosed once daily measured on day 1 post dose; format: ADME, organism-based; parameters: dose 50 mg, route intravenous
# Homo sapiens [17] = test: Clearance in adult human at 50 mg, iv dosed once daily measured on day 1 post dose; format: ADME, organism-based; conditions: in vivo
# [18] = AUC (0 to 24 hrs) in adult human at 50 mg, iv dosed once daily measured on day 3 to 14 post dose; format: ADME, organism-based; parameters: dose 50 mg, time < 24 hr, route intravenous; conditions: plasma
# [19] = Cmax in plasma of adult human at 50 mg, iv dosed once daily measured on day 3 to 14 post dose; format: ADME, organism-based; parameters: dose 50 mg, route intravenous
# [20] = AUC (0 to 24 hrs) in adult human at 70 mg, iv dosed once daily measured on day 1 post dose; format: ADME, organism-based; parameters: dose 70 mg, time < 24 hr, route intravenous; conditions: plasma
# [21] = Cmax in plasma of adult human at 70 mg, iv dosed once daily measured on day 1 post dose; format: ADME, organism-based; parameters: dose 70 mg, route intravenous
# Homo sapiens [22] = test: Clearance in adult human at 70 mg, iv dosed once daily measured on day 1 post dose; format: ADME, organism-based; conditions: in vivo
# [23] = AUC (0 to 24 hrs) in adult human at 70 mg, iv dosed once daily measured on day 3 to 14 post dose; format: ADME, organism-based; parameters: dose 70 mg, time < 24 hr, route intravenous; conditions: plasma
# [24] = Cmax in plasma of adult human at 70 mg, iv dosed once daily measured on day 3 to 14 post dose; format: ADME, organism-based; parameters: dose 70 mg, route intravenous
# [25] = AUC (0 to 24 hrs) in 2-11 years old children at 50 mg/m'2, iv dosed once daily measured on day 1 post dose; format: ADME, organism-based; parameters: time < 24 hr, route intravenous; conditions: human, plasma
# [26] = Cmax in plasma of 2-11 years old children at 50 mg/m'2, iv dosed once daily measured on day 1 post dose; format: ADME, organism-based; parameters: route intravenous; conditions: human
# Homo sapiens [27] = test: Cmin in plasma of 2-11 years old children at 50 mg/m'2, iv dosed once daily measured on day 1 post dose; format: ADME, organism-based; conditions: in vivo
# Homo sapiens [28] = test: Clearance in 2-11 years old children at 50 mg/m'2, iv dosed once daily measured on day 1 post dose; format: ADME, organism-based; conditions: in vivo
# [29] = AUC (0 to 24 hrs) in 2-11 years old children at 50 mg/m'2, iv dosed once daily measured on day 4 post dose; format: ADME, organism-based; parameters: time < 24 hr, route intravenous; conditions: human, plasma
# [30] = Cmax in plasma of 2-11 years old children at 50 mg/m'2, iv dosed once daily measured on day 4 post dose; format: ADME, organism-based; parameters: route intravenous; conditions: human
# [31] = AUC (0 to 24 hrs) in 12-17 years old adolescents at 50 mg/m'2, iv dosed once daily measured on day 1 post dose; format: ADME, organism-based; parameters: time < 24 hr, route intravenous; conditions: human, plasma
# [32] = Cmax in plasma of 12-17 years old adolescents at 50 mg/m'2, iv dosed once daily measured on day 1 post dose; format: ADME, organism-based; parameters: route intravenous; conditions: human
# Homo sapiens [33] = test: Clearance in 12-17 years old adolescents at 50 mg/m'2, iv dosed once daily measured on day 1 post dose; format: ADME, organism-based; conditions: in vivo
# [34] = AUC (0 to 24 hrs) in 12-17 years old adolescents at 50 mg/m'2, iv dosed once daily measured on day 4 post dose; format: ADME, organism-based; parameters: time < 24 hr, route intravenous; conditions: human, plasma
# [35] = Cmax in plasma of 12-17 years old adolescents at 50 mg/m'2, iv dosed once daily measured on day 4 post dose; format: ADME, organism-based; parameters: route intravenous; conditions: human
# [36] = AUC (0 to 24 hrs) in 12 […] old infants/toddlers measured on day 1 post dose; format: ADME, organism-based; parameters: time < 24 hr; conditions: human, plasma
# [37] = AUC (0 to 24 hrs) in 12 […] old infants/toddlers measured on day 4 post dose; format: ADME, organism-based; parameters: time < 24 hr; conditions: human, plasma
# [38] = Cmax in plasma of in 12 […] old infants/toddlers measured on day 1 post dose; format: ADME, organism-based; conditions: human
# [39] = (§1) Cmax in plasma of in 12 […] old infants/toddlers measured on day 4 post dose; format: ADME, organism-based; conditions: human, plasma
# Homo sapiens [40] = species: Homo sapiens; test: as §1; format: ADME, organism-based; conditions: in vivo
# Homo sapiens [41] = species: Homo sapiens; test: Clearance in 12 […] old infants/toddlers measured on day 1 post dose; format: ADME, organism-based; conditions: in vivo
# [42] = AUC (0 to 24 hrs) in 10 […] old infants/toddlers measured on day 1 post dose; format: ADME, organism-based; parameters: time < 24 hr; conditions: human, plasma
# [43] = AUC (0 to 24 hrs) in 10 […] old infants/toddlers measured on day 4 post dose; format: ADME, organism-based; parameters: time < 24 hr; conditions: human, plasma
# [44] = Cmax in plasma of in 10 […] old infants/toddlers measured on day 1 post dose; format: ADME, organism-based; conditions: human
# [45] = Cmax in plasma of in 10 years old infants/toddlers measured on day 4 post dose; format: ADME, organism-based; conditions: human
# Homo sapiens [46] = species: Homo sapiens; test: Clearance in 10 […] old infants/toddlers measured on day 1 post dose; format: ADME, organism-based; conditions: in vivo
# [47] = AUC (0 to 24 hrs) in 13 […] old infants/toddlers measured on day 4 post dose; format: ADME, organism-based; parameters: time < 24 hr; conditions: human, plasma
# [48] = Cmax in plasma of in 13 […] old infants/toddlers measured on day 1 post dose; format: ADME, organism-based; conditions: human
# Homo sapiens [49] = species: Homo sapiens; test: Clearance in infants/toddlers measured on day 1 post dose; conditions: in vivo
# [50] = Cmax in plasma in infants/toddlers measured on day 1 post dose; conditions: human
# [51] = Cmax in plasma in infants/toddlers measured on day 4 post dose; conditions: human
# [52] = AUC (0 to 24 hrs) in infants/toddlers measured on day 1 post dose; conditions: human, plasma
# [53] = AUC (0 to 24 hrs) in infants/toddlers measured on day 4 post dose; conditions: human, plasma
# Homo sapiens [54] = species: Homo sapiens; test: Clearance in 3 to 24 months old infants/toddlers measured on day 1 post dose; conditions: in vivo
# [55] = Cmax in plasma of in 3 to 24 months old infants/toddlers measured on day 4 post dose; conditions: human
compound,measurement,setting,value
CC[C@H](C)C[C@H](C)CCCCCCCCC(=O)N[C@H]1C[C@@H](O)[C@@H](NCCN)NC(=O)[C@@H]2[C@@H](O)CCN2C(=O)[C@H]([C@H](O)CCN)NC(=O)[C@H]([C@H](O)[C@@H](O)c2ccc(O)cc2)NC(=O)[C@@H]2C[C@@H](O)CN2C(=O)[C@H]([C@@H](C)O)NC1=O [CASPOFUNGIN],AUC(0-t) at 24 h,[1],102 µg·h/mL
same,AUC at 24 h,[2],135 µg·h/mL
same,Cmax,[3],13900 ng/mL
same,Cmax,[4],16400 ng/mL
same,CL,Homo sapiens [5],4.94 ml/min/m2
same,AUC(0-t) at 24 h,[6],97.4 µg·h/mL
same,AUC at 24 h,[7],122 µg·h/mL
same,Cmax,[8],13000 ng/mL
same,Cmax,[9],12100 ng/mL
same,AUC(0-t) at 24 h,[10],120 µg·h/mL
same,Cmax,[11],17500 ng/mL
same,CL,Homo sapiens [12],6.05 ml/min/m2
same,AUC at 24 h,[13],130 µg·h/mL
same,Cmax,[14],17200 ng/mL
same,AUC(0-t) at 24 h,[15],70.6 µg·h/mL
same,Cmax,[16],7670 ng/mL
same,CL,Homo sapiens [17],6.07 ml/min/m2
same,AUC at 24 h,[18],103 µg·h/mL
same,Cmax,[19],9390 ng/mL
same,AUC(0-t) at 24 h,[20],97.1 µg·h/mL
same,Cmax,[21],10000 ng/mL
same,CL,Homo sapiens [22],5.2 ml/min/m2
same,AUC at 24 h,[23],154 µg·h/mL
same,Cmax,[24],13300 ng/mL
same,AUC(0-t) at 24 h,[25],96.4 µg·h/mL
same,Cmax,[26],14000 ng/mL
same,Cmin,Homo sapiens [27],1090 ng/mL
same,CL,Homo sapiens [28],7.78 ml/min/m2
same,AUC at 24 h,[29],115 µg·h/mL
same,Cmax,[30],15600 ng/mL
same,AUC(0-t) at 24 h,[31],77.6 µg·h/mL
same,Cmax,[32],8950 ng/mL
same,CL,Homo sapiens [33],6.3 ml/min/m2
same,AUC at 24 h,[34],117 µg·h/mL
same,Cmax,[35],12900 ng/mL
same,AUC(0-t) at 24 h,[36],109 µg·h/mL
same,AUC at 24 h,[37],122 µg·h/mL
same,Cmax,[38],17500 ng/mL
same,Cmax,[39],15900 ng/mL
same,Cmax,Homo sapiens [40],17960 ng/mL
same,CL,Homo sapiens [41],6.44 ml/min/m2
same,AUC(0-t) at 24 h,[42],160 µg·h/mL
same,AUC at 24 h,[43],114 µg·h/mL
same,Cmax,[44],14500 ng/mL
same,Cmax,[45],15200 ng/mL
same,CL,Homo sapiens [46],4.37 ml/min/m2
same,AUC at 24 h,[47],121 µg·h/mL
same,Cmax,[48],15800 ng/mL
same,CL,Homo sapiens [49],6.82 ml/min/m2
same,Cmax,[50],21500 ng/mL
same,Cmax,[51],21300 ng/mL
same,AUC(0-t) at 24 h,[52],120 µg·h/mL
same,AUC at 24 h,[53],171 µg·h/mL
same,CL,Homo sapiens [54],5.98 ml/min/m2
same,Cmax,[55],16900 ng/mL
